According to ChEMBL document CHEMBL4811317, “Inhibitory activities of anthraquinone and xanthone derivatives against transthyretin amyloidogenesis” (Bioorg Med Chem, 2021):
Converted amounts (≈) assume the structure as drawn. The source made the active and inactive calls. The calls are words filed in the database; no cut-off is given here.

Tests used:
Transthyretin = Transthyretin (Homo sapiens, UniProt P02766, V50M); test: Inhibition of acid-mediated aggregation of TTR V30M mutant (unknown origin) expressed in Escherichia coli pretreated for 30 mins at pH 7 followed by protein dilution in acetate buffer and further incubated for 96 hrs at pH 4.6 by thioflavin-T fluorescence assay
[1] = target: Transthyretin (Homo sapiens) (UniProt P02766); test: Binding affinity to TTR V30M mutant (unknown origin) expressed in Escherichia coli by isothermal titration calorimetry
[2] = Metabolic stability in Sprague-Dawley rat liver microsomes assessed as residual rate at 1 uM preincubated for 5 mins followed by NADPH addition and measured after 30 mins by LC-MS/MS analysis; assay type: ADME, Microsome; settings: time 35 min, read-out: Stabilty
How it was run: (§1)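 Rat liver microsomes 0.2 mg/mL with 1 μM compound, 1 mM EDTA, 0.1 M phosphate pH 7.4; 5 min preincubation, then 1 mM NADPH (final) added, 30 min at 37 °C, 60 rpm. Quenched in cold acetonitrile/internal standard, supernatant by LC-MS/MS against time zero. CLint scaled with 44.8 mg protein/g liver, 40.0 g liver/kg. At least two technical replicates.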

[3] = Metabolic stability in Sprague-Dawley rat liver microsomes assessed as residual rate at 1 uM measured after 30 mins by LC-MS/MS analysis; assay type: ADME, Microsome; settings: read-out: Stabilty
[4] = Aqueous solubility of the compound in pH 1.2 JP1 fluid measured after 4 hrs ny HPLC-UV analysis; assay type: physicochemical
How it was run: (§2)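 Test compound diluted from 10 mM DMSO stock 2:165 into JP 1st fluid (pH 1.2) or JP 2nd fluid (pH 6.8); mixed 4 h at 37 °C with rotation at 1000 rpm, then filtered through 0.45 μm PVDF by centrifugation. At least two technical replicates.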

[5] = Aqueous solubility of the compound in pH 6.8 JP2 fluid measured after 4 hrs by HPLC-UV analysis; assay type: physicochemical; how it was run: as §2
[6] = Permeability of the compound at 10 uM measured after 4 hrs by PAMPA based LC-MS analysis; assay type: ADME; settings: read-out: permeability
How it was run: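 PAMPA on pre-coated plates: donor 10 μM compound in 5% DMSO/0.1 M phosphate pH 6.4, acceptor 5% DMSO/0.1 M phosphate pH 7.4; 4 h at 37 °C without agitation. Donor, acceptor and initial donor solutions quantified by LC-MS/MS; recovery above 90%. Antipyrine, metoprolol, sulfasalazine as references. At least two technical replicates.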

[7] = Intrinsic clearance in Sprague-Dawley rat liver microsomes at 1 uM preincubated for 5 mins followed by NADPH addition and measured after 30 mins by LC-MS/MS analysis; assay type: ADME, Microsome; settings: time 35 min, read-out: CLH; how it was run: as §1
[8] = Protein binding in Sprague-Dawley rat plasma assessed as unbound fraction at 1 uM measured after 4 hrs by equilibrium dialysis assay; assay type: ADME, cell-free
How it was run: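 Rat plasma spiked at 1 μM, equilibrium dialysis (8K MWCO) against 0.1 M phosphate pH 7.4 for 4 h at 37 °C, 1000 rpm. Unbound fraction = buffer/plasma concentration ratio. At least two technical replicates.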

[9] = Cmax in Sprague-Dawley rat at 1 mg/kg, iv measured up to 8 hrs by LC-MS/MS analysis; assay type: ADME, organism-based; design: route intravenous, dose 1 mg/kg, time <=8; settings: in vivo
How it was run: (§3)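 Male Sprague Dawley rats (7 weeks old, n = 2) given compound in 10% DMSO/0.1 M phosphate pH 8.5, i.v. or p.o. Caudal-vein blood at 5 min (i.v.), 15, 30 min, 1, 2, 4, 8 h; plasma precipitated with acetonitrile/IS, LC-MS/MS. Non-compartmental analysis; bioavailability = AUC∞(p.o.)/AUC∞(i.v.).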

[10] = Elimination half life in Sprague-Dawley rat at 1 mg/kg, iv measured up to 8 hrs by LC-MS/MS analysis; assay type: ADME, organism-based; settings: in vivo, read-out: beta t1/2 (converted); how it was run: as §3
[11] = AUC infinity in Sprague-Dawley rat at 1 mg/kg, iv measured up to 8 hrs by LC-MS/MS analysis; assay type: ADME, organism-based; design: route intravenous, dose 1 mg/kg, time <=8; settings: in vivo
[12] = Total clearance in Sprague-Dawley rat at 1 mg/kg, iv measured up to 8 hrs by LC-MS/MS analysis; assay type: ADME, organism-based; settings: in vivo; how it was run: as §3
[13] = Volume of distribution at steady state in Sprague-Dawley rat at 1 mg/kg, iv measured up to 8 hrs by LC-MS/MS analysis; assay type: ADME, organism-based; settings: in vivo, read-out: Vdss; how it was run: as §3
[14] = Bioavailability in Sprague-Dawley rat at 1 mg/kg, iv measured up to 8 hrs by LC-MS/MS analysis; assay type: ADME, organism-based; settings: in vivo; how it was run: as §3
[15] = Cmax in Sprague-Dawley rat at 1 mg/kg, po measured up to 8 hrs by LC-MS/MS analysis; assay type: ADME, organism-based; design: route oral, dose 1 mg/kg, time <=8; settings: in vivo; how it was run: as §3
[16] = Tmax in Sprague-Dawley rat at 1 mg/kg, po measured up to 8 hrs by LC-MS/MS analysis; assay type: ADME, organism-based; settings: in vivo; how it was run: as §3
[17] = Elimination half life in Sprague-Dawley rat at 1 mg/kg, po measured up to 8 hrs by LC-MS/MS analysis; assay type: ADME, organism-based; settings: in vivo, read-out: beta t1/2 (converted); how it was run: as §3
[18] = AUC infinity in Sprague-Dawley rat at 1 mg/kg, po measured up to 8 hrs by LC-MS/MS analysis; assay type: ADME, organism-based; design: route oral, dose 1 mg/kg, time <=8; settings: in vivo

| IC50 (Transthyretin) | SMILES | further results |
| --- | --- | --- |
| 45 µM | Cc1cc(C(=O)O)c2c(c1)C(=O)c1ccccc1C2=O |  |
| > 100 µM | COc1cccc2c1C(=O)c1c(O)c3c(c(O)c1C2=O)C[C@@](O)(C(C)=O)C[C@@H]3O[C@H]1C[C@H](N)[C@H](O)[C@H](C)O1 [DAUNORUBICIN] |  |
| 19 µM | O=C(O)c1ccc2c(=O)c3ccccc3oc2c1 |  |
| 11 µM | Nc1c(O)c(S(=O)(=O)O)c(O)c2c1C(=O)c1ccccc1C2=O |  |
| 50 µM | O=C(O)c1ccc2c(c1)C(=O)c1cccc(O)c1C2=O |  |
| 13 µM | O=C(O)c1ccc2c(=O)c3ccc(Cl)cc3oc2c1 |  |
| 10 µM | CC(=O)Oc1cccc2c1C(=O)c1ccc(C(=O)O)cc1C2=O |  |
| 22 µM | O=C(O)c1ccc2oc3ccccc3c(=O)c2c1 |  |
| > 100 µM | Cc1ccc2c(=O)c3ccccc3oc2c1 |  |
| 12 µM | O=C(O)c1cc(Cl)c2c(c1)C(=O)c1ccccc1C2=O |  |
| 10 µM | O=C(O)c1ccc2c(=O)c3cc(Cl)ccc3oc2c1 |  |
| > 100 µM | O=C(O)c1ccc2oc3cc(Cl)ccc3c(=O)c2c1 |  |
| 13 µM | Cc1cc(C(=O)O)cc2c1C(=O)c1ccccc1C2=O |  |
| 21 µM | O=C(O)c1ccc2c(c1)C(=O)c1c(Cl)c(Cl)c(Cl)c(Cl)c1C2=O |  |
| > 100 µM | O=C(O)c1cc(C(=O)O)c2c(c1)C(=O)c1ccccc1C2=O |  |
| 13 µM | O=C(O)c1ccc2oc3cccc(Cl)c3c(=O)c2c1 |  |
| 6.7 µM | O=C(O)c1cc(Cl)c2oc3ccccc3c(=O)c2c1 | Activity [1]: Active; remaining at 0.5 h, 1 µM [2]: 88%; remaining at 0.5 h, 1 µM [3]: 88%; solubility at 4 h [4]: 2.9 µM (≈ 0.797 µg/mL); solubility at 4 h [5]: > 100 µM; Papp at 4 h, 10 µM [6]: 17 ×10⁻⁶ cm/s; CLint scaled at 1 µM [7]: 37.9 mL/min/kg; fraction unbound at 4 h, 1 µM [8]: 0.017; Cmax [9]: 8650 ng/mL; half-life [10]: 1.7 h; AUC(0-inf) [11]: 13200 ng·h/mL; clearance [12]: 1.27 mL/min/kg; Vd [13]: 0.164 L/kg; bioavailability [14]: 69.8%; Cmax [15]: 1120 ng/mL; Tmax [16]: 2 h; half-life [17]: 5 h; AUC(0-inf) [18]: 9190 ng·h/mL |
| 5.4 µM | CC(=O)Oc1cccc2c1C(=O)c1c(OC(C)=O)cc(C(=O)O)cc1C2=O [DIACEREIN] |  |
| 12 µM | O=C(O)c1ccc2oc3ccc(Cl)cc3c(=O)c2c1 |  |
| 12 µM | O=C1c2ccccc2C(=O)c2c(O)c(O)cc(O)c21 [PURPURIN] |  |

| SMILES | IC50 (Transthyretin) | further results |
| --- | --- | --- |
| Cc1cc(O)c2c(c1)C(=O)c1cc(O)cc(O)c1C2=O [EMODIN] | > 100 µM |  |
| Nc1ccc(O)c2c1C(=O)c1c(O)c(S(=O)(=O)O)cc(N)c1C2=O | > 100 µM |  |
